Source: ChEMBL document CHEMBL1122233, “Antihypertensive 9-substituted 1-oxa-4,9-diazaspiro[5.5]undecan-3-ones” (J Med Chem, 1983)

Columns and labels:
Assay type in all cases: functional, Artery
Settings in all cases: route oral
[1] = tested on: Rattus norvegicus; assay: Percentage fall in systolic blood pressure after 3 hr at 0.31 mg/kg given perorally
Procedure, shortened: (§1)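 Male Okamoto-Aoki spontaneously hypertensive rats, trained, in groups of four matched for mean systolic pressure; five treated groups and one vehicle control run concurrently. Oral dosing in water (solution or suspension, 0.1 mL/10 g) on two consecutive mornings. On day 2, rats were restrained at 30.0 ± 1.0 °C and tail-cuff systolic pressure recorded at 1–4 h; percent fall versus control, 1-tail t test, p ≤ 0.05.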

[2] = tested on: Rattus norvegicus; assay: Percentage fall in systolic blood pressure after 1 hr at 0.31 mg/kg given perorally; procedure, shortened: as §1
[3] = tested on: Rattus norvegicus; assay: Percentage fall in systolic blood pressure after 1 hr at 1.25 mg/kg given perorally; procedure, shortened: as §1
[4] = tested on: Rattus norvegicus; assay: Percentage fall in systolic blood pressure after 2 hr at 0.31 mg/kg given perorally; procedure, shortened: as §1
[5] = tested on: Rattus norvegicus; assay: Percentage fall in systolic blood pressure after 2 hr at 1.25 mg/kg given perorally; procedure, shortened: as §1
[6] = tested on: Rattus norvegicus; assay: Percentage fall in systolic blood pressure after 4 hr at 0.31 mg/kg given perorally; procedure, shortened: as §1
[7] = tested on: Rattus norvegicus; assay: Percentage fall in systolic blood pressure after 4 hr at 1.25 mg/kg given perorally; procedure, shortened: as §1
[8] = tested on: Rattus norvegicus; assay: Percentage fall in systolic blood pressure after 3 hr at 1.25 mg/kg given perorally; procedure, shortened: as §1

COc1cc2nc(N3CCN(C(=O)c4ccco4)CC3)nc(N)c2cc1OC [PRAZOSIN]
Decrease in SBP [1]: 21%
Decrease in SBP [2]: 19%
Decrease in SBP [3]: 26%
Decrease in SBP [4]: 31%
Decrease in SBP [5]: 46%
Decrease in SBP [6]: 26%
Decrease in SBP [7]: 31%
Decrease in SBP [8]: 36%
